Assay [1] has as its system A549. Put plainly: Suppression of clonogenic survival of human A549 cells at <100 nM. Format: functional, cell-based.
Assay [2] addresses NAD(P)H dehydrogenase [quinone] 1 (Homo sapiens) (UniProt P15559). The experiment in a line: Activity of human NQO1 assessed as initial rate of compound reduction per mg of protein at 25 uM in presence of NADH by cytochrome c reduction assay. In a few lines: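 Recombinant human NQO1 (0.1–3 µg) with cytochrome c 70 µM as terminal electron acceptor, NADH 1 mM, substrate 25 µM in 25 mM Tris-HCl pH 7.4 containing 0.7 mg/mL BSA and 0.1% Tween-20, room temperature, started with NADH. A550 followed; initial rate from linear 0–30 s segment, ε 21.1 mM⁻¹ cm⁻¹, µmol cytochrome c/min/mg NQO1; at least triplicate.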

Assay [3] relates to BE. The experiment in a line: Cytotoxicity against human BE cells expressing human NQO1 after 3 to 5 days by MTT assay. Format: functional, cell-based. In a few lines:
(§1)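 BE colon adenocarcinoma cells and NQO1-transfected BE-NQ cells (337 nmol/min/mg protein, DCPIP) in MEM with 10% FBS, 37 °C, 5% CO2. Seeded 10,000 cells/mL, attached 16 h, exposed 2 h, then washed out into fresh medium for 3–5 days. MTT 50 µg, 4 h, formazan in DMSO, A560; IC50 from semi-log plots of percent control.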
A general note: Tetrazolium assays rely on reduction of a dye to a coloured formazan, in cell work by metabolically active cells.

Assay [4] concerns BE. The experiment in a line: Cytotoxicity against NQO1 deficient human BE cells after 3 to 5 days by MTT assay. Format: functional, cell-based. In a few lines:
as §1

Assay [5] relates to BE. The experiment in a line: Selectivity index, ratio of IC50 for NQO1 deficient human BE cells to IC50 for human BE cells expressing human NQO1.
Assay [6] has as its system A549. Put plainly: Inhibition of clonogenic survival of human A549 cells at 100 nM. Format: functional.
The subject of assay [7] is BE. Put plainly: Selectivity index, ratio of IC50 for human BE cells expressing human NQO1 to IC50 for NQO1 deficient human BE cells. Format: functional.

The source of these data is ChEMBL document CHEMBL1157581, “Synthesis, metabolism and in vitro cytotoxicity studies on novel lavendamycin antitumor agents” (Bioorg Med Chem, 2010).

Each structure is given as a SMILES string. Activity calls are given as the source filed them. No cut-off for these calls is given here.

Chain of NAD(P)H dehydrogenase [quinone] 1 (Homo sapiens) (P15559 whole entry): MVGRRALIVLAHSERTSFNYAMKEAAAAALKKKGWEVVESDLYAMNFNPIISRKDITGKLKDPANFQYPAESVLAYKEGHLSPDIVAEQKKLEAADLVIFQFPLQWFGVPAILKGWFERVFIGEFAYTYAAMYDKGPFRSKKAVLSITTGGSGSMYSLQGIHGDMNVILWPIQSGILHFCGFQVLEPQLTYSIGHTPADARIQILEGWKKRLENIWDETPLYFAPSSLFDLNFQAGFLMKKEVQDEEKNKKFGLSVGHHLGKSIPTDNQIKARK

With `COC(=O)c1[nH]c(-c2ccc3c(n2)C(=O)C(NC(C)=O)=CC3=O)c2nc3ccccc3c-2c1C`, the inhibition result in the assay on A549 [1] is “Active”.

In the case of `COC(=O)c1cc2c([nH]c3ccccc32)c(-c2ccc3c(n2)C(=O)C(NC(=O)C(C)C)=CC3=O)n1`, the Activity in assay [2] is 0.04 µmol/min. The IC50 in the assay on BE [3] and in the assay with BE [4] was > 50 µM in each case.

Take `NC1=CC(=O)c2ccc(-c3nc(C(=O)N4CCCC4)cc4c3[nH]c3ccccc34)nc2C1=O`: the Activity in assay [2] stood at 35 µmol/min. The values for the IC50 in the assay with BE [3] and in the assay on BE [4] were 45 µM and > 50 µM, respectively. The “Ratio IC50” value in the assay on BE [5] is >1.1.

For the molecule `CCCCOC(=O)c1cc2c([nH]c3ccccc32)c(-c2ccc3c(n2)C(=O)C(NC(=O)CCC(=O)O)=CC3=O)n1`, the Activity in assay [2] was found to be 5.2 µmol/min. The concentration for half-maximal inhibition (IC50) in the assay with BE [3] came out at 7.6 µM; in the assay with BE [4], 12 µM. Also, the “Ratio IC50” value with BE [5] amounted to 1.6.

Turning to `NC1=CC(=O)c2ccc(-c3nc(C(=O)N4CCOCC4)cc4c3[nH]c3ccccc34)nc2C1=O`, the Activity in assay [2] stood at 103 µmol/min. The IC50 was found to be 2 µM in the assay on BE [3] and 18 µM in the assay with BE [4]. For the same molecule, in the assay with BE [5], the “Ratio IC50” value was determined as 9.

In the case of `CCOC(=O)c1cc2c([nH]c3ccccc32)c(-c2ccc3c(n2)C(=O)C(NC(C)=O)=CC3=O)n1`, the Activity in assay [2] was 3.6 µmol/min. For the same molecule, the IC50 in the assay with BE [3] came to 10 µM; with BE [4], 13 µM. The “Ratio IC50” value in the assay with BE [5] is 1.3.

As to `COC(=O)c1[nH]c(-c2ccc3c(n2)C(=O)C(=N)C(Cl)=C3O)c2nc3ccccc3c-2c1C`, the inhibition result in the assay with A549 [1] was “Active”. This molecule registered an inhibition at 0.1 µM with A549 [6] of 70%.

Regarding `COC(=O)c1cc2c([nH]c3ccccc32)c(-c2ccc3c(n2)C(=O)C(NC=O)=CC3=O)n1`, the Activity in assay [2] was 20 µmol/min. In addition, the IC50 in the assay with BE [3] turned out to be 10 µM; with BE [4] it was 14 µM. In addition, the “Ratio IC50” value with BE [5] is 1.4.

With `CC(=O)NC1=CC(=O)c2ccc(-c3nc(C(=O)NCCO)cc4c3[nH]c3ccccc34)nc2C1=O`, in assay [2], the Activity was determined as 2.2 µmol/min. Further, the IC50 in the assay on BE [3] and with BE [4] was > 50 µM each time.

Turning to `O=C(CCl)NC1=CC(=O)c2ccc(-c3nc(C(=O)N4CCCC4)cc4c3[nH]c3ccccc34)nc2C1=O`, the Activity in assay [2] was determined as 34 µmol/min. Also, the IC50 in the assay on BE [3] was determined as 3 µM; with BE [4], 8 µM. For the same molecule, in the assay on BE [5], the “Ratio IC50” value turned out to be 2.7.

Consider `NC(=O)c1cc2c([nH]c3ccccc32)c(-c2ccc3c(n2)C(=O)C(NC(=O)CCl)=CC3=O)n1`, for which, in assay [2], the Activity amounted to 13 µmol/min. In addition, the IC50 with BE [3] came out at 5.8 µM; in the assay on BE [4], 12 µM. For the same molecule, in the assay on BE [5], the “Ratio IC50” value stood at 2.1.

Turning to `CCOC(=O)c1cc2c([nH]c3ccc(O)cc32)c(-c2ccc3c(n2)C(=O)C(NC(C)=O)=CC3=O)n1`, the Activity in assay [2] amounted to 21 µmol/min. For the same molecule, the figures for the IC50 in the assay on BE [3] and in the assay with BE [4] were 4.8 µM and 4 µM, respectively. In addition, in the assay with BE [5], the “Ratio IC50” value was 0.8.

`N=C1C=C(O)c2ccc(-c3nc(C(N)=O)cc4c3[nH]c3ccccc34)nc2C1=O`: the inhibition at 0.1 µM with A549 [6] is 100%.

As for `COC(=O)c1nc(-c2ccc3c(n2)C(=O)C(N)=C(OC)C3=O)c2[nH]c3ccccc3c2c1C`, the inhibition result with A549 [1] is “Active”.

`CC(C)CCOC(=O)c1cc2c([nH]c3ccc(O)cc32)c(-c2ccc3c(n2)C(=O)C(N)=CC3=O)n1`: the Activity in assay [2] came to 2.9 µmol/min. In addition, the IC50 with BE [3] and in the assay on BE [4] was > 50 µM throughout.

`COC(=O)c1cc2c([nH]c3ccccc32)c(-c2ccc3c(n2)C(=O)C(N)=CC3=O)n1`: the Activity in assay [2] was determined as 28 µmol/min. In addition, the IC50 was 22 µM in the assay on BE [3] and 45 µM in the assay with BE [4]. Further, the “Ratio IC50” value in the assay with BE [5] was 2.

`CCOC(=O)c1cc2c([nH]c3ccccc32)c(-c2ccc3c(n2)C(=O)C(N)=C(Cl)C3=O)n1`: the Activity in assay [2] was 6.9 µmol/min. Further, the IC50 in the assay on BE [3] and in the assay with BE [4] was > 50 µM each time.

`COC(=O)c1nc(-c2ccc3c(n2)C(=O)C(NC(=O)c2ccco2)=CC3=O)c2[nH]c3ccccc3c2c1C`: the Activity in assay [2] stood at 5.8 µmol/min. In addition, the IC50 in the assay on BE [3] and in the assay with BE [4] was > 50 µM each time.

For `CCCOC(=O)c1cc2c([nH]c3ccccc32)c(-c2ccc3c(n2)C(=O)C(NC(C)=O)=CC3=O)n1`, in assay [2], the Activity stood at 6.8 µmol/min. The IC50 in the assay with BE [3] came to 2.4 µM; in the assay on BE [4], 3.2 µM. In addition, in the assay on BE [5], the “Ratio IC50” value was 1.3.

With `CC(=O)NC1=CC(=O)c2ccc(-c3nc(C(=O)NCC(O)CO)cc4c3[nH]c3ccccc34)nc2C1=O` (stereo not given), in assay [2], the Activity worked out at 36 µmol/min. Further, the IC50 is 18 µM with BE [3] and > 50 µM with BE [4]. Also, in the assay on BE [5], the “Ratio IC50” value is given as >2.8.

Regarding `CCC(C)OC(=O)c1cc2c([nH]c3ccccc32)c(-c2ccc3c(n2)C(=O)C(NC(C)=O)=CC3=O)n1` (stereo not given), the Activity in assay [2] was 3.9 µmol/min. Besides, the IC50 in the assay with BE [3] was determined as 40 µM; with BE [4], 33 µM. In addition, the “Ratio IC50” value in the assay with BE [7] was 0.8.

Regarding `NC1=CC(=O)c2ccc(-c3nc(C(=O)NCCO)cc4c3[nH]c3ccccc34)nc2C1=O`, in assay [2], the Activity is 26 µmol/min. The IC50 in the assay with BE [3] and with BE [4] was 1.1 µM throughout. Besides, in the assay on BE [5], the “Ratio IC50” value is 1.

On to `CC(=O)NC1=CC(=O)c2ccc(-c3nc(C(=O)N4CCCC4)cc4c3[nH]c3ccccc34)nc2C1=O`, for which the Activity in assay [2] came to 43 µmol/min. Moreover, the figures for the IC50 with BE [3] and in the assay with BE [4] were 6.2 µM and 13 µM, respectively. In the assay on BE [5], the “Ratio IC50” value was 2.1.

As to `COC(=O)c1cc2c([nH]c3ccccc32)c(-c2ccc3c(n2)C(=O)C(NC(C)=O)=CC3=O)n1`, the inhibition result in the assay with A549 [1] is “Active”.

Take `CC(=O)NC1=CC(=O)c2ccc(-c3nc(C(=O)N4CCN(Cc5ccccc5)CC4)cc4c3[nH]c3ccccc34)nc2C1=O`: in assay [2], the Activity came to 8.7 µmol/min. Further, the IC50 turned out to be 9.8 µM in the assay on BE [3] and 6.5 µM with BE [4]. Further, the “Ratio IC50” value in the assay on BE [5] is reported as 0.7.

Consider `COC(=O)c1nc(-c2ccc3c(n2)C(=O)C(N)=CC3=O)c2[nH]c3ccc(O)cc3c2c1C`, for which, in assay [2], the Activity was 31 µmol/min. Moreover, the IC50 was 5.7 µM in the assay on BE [3] and 14 µM with BE [4]. For the same molecule, the “Ratio IC50” value with BE [5] was 2.5.

As a reminder, the inhibition is the percentage by which the read-out fell short of the control. By IC50 is commonly meant the midpoint of a concentration-inhibition curve. High values mean weaker potency, low ones greater potency.
